The values that follow come from ChEMBL document CHEMBL1132156, “Synthesis and structure-activity relationships of potential anticancer agents: alkylcarbamates of 3-(9-acridinylamino)-5-hydroxymethylaniline” (J Med Chem, 1999).

SMILES strings stand for the structures. Where only a bound is given, the exact number is not on record here.

In data set [1] the test system is Mus musculus. As to the kind of experiment: […] anticancer activity against B6D2F-1 mice bearing Sarcoma 180 measured by the Average tumor vol after day 14 at an intravenous dose of 5(mg/kg).
Data set [2] has as its system Mus musculus. The data set is described as follows: […] anticancer activity against B6D2F-1 mice bearing Lewis Lung Carcinoma measured by the Average tumor vol after day 10 at an intraperitoneal dose of 3(mg/kg). It is filed as functional. The gist of the method: (§1)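 Male B6D2F1 mice (8 weeks old, 20–25 g) received 4×10^6 Lewis lung carcinoma cells sc on day -2. Dosing was ip, QDx5, starting on day 1. Groups were 4 control mice and 3 mice per dose. Tumor size and average body-weight change were evaluated on days 7, 10 and 14. Tumor volume is expressed as the treated/control ratio.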

In data set [3] the test system is Mus musculus. As to the kind of experiment: […] anticancer activity against B6D2F-1 mice bearing Lewis Lung Carcinoma measured by the average weight change(g) after day 7 at an intraperitoneal dose of 3(mg/kg). It is filed as functional. The gist of the method:
as §1

The test system of data set [4] is Mus musculus. The data set is described as follows: […] anticancer activity against B6D2F-1 mice bearing Lewis Lung Carcinoma measured by the average weight change(g) after day 10 at an intraperitoneal dose of 6(mg/kg). It is filed as functional. The gist of the method:
as §1

The subject of data set [5] is Mus musculus. The data set is described as follows: […] anticancer activity against B6D2F-1 mice bearing Sarcoma 180 measured by the average weight change(g) after day 10 at an intraperitoneal dose of 7(mg/kg). It is filed as functional. The gist of the method:
(§2)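 Male B6D2F1 mice (8 weeks old, 20–25 g) were inoculated sc with 3×10^6 Sarcoma 180 cells on day 0. Dosing was ip, QDx5, starting on day 1. Groups were 4 control mice and 2 mice per dose. Average body weight change (g) and treated/control tumor volume were evaluated on days 7, 10 and 14.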

In data set [6] the test system is Mus musculus. As to the kind of experiment: […] anticancer activity against 5 B6D2F-1 mice bearing P388 leukemia measured by the toxicity death at an intravenous dose of 15(mg/kg). It is filed as organism-based. The note with it: in vivo. Summed up: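 Male B6D2F1 mice, 8 weeks old, 20–25 g. P388/0 ascites cells (0.2 mL, ascites:saline 1.10) were implanted iv on day 0, and the tumor grew in the liver. Drug was given iv by tail vein on days 1, 3, 5, 7 and 9 (Q2Dx5), with 4–5 mice per group. Survival time was scored as 8 a.m. (0.0), 1 p.m. (0.25) or 5 p.m. (0.5) deaths. %ILS was averaged against untreated controls, and toxic deaths were counted.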

In data set [7] the test system is Mus musculus. The data set is described as follows: […] anticancer activity against B6D2F-1 mice bearing Lewis Lung Carcinoma measured by the average weight change(g) after day 10 at an intraperitoneal dose of 3(mg/kg). It is filed as functional. The gist of the method: as §1
Data set [8] has as its system Mus musculus. The data set is described as follows: […] anticancer activity against B6D2F-1 mice bearing Sarcoma 180 measured by the average weight change(g) after day 7 at an intraperitoneal dose of 5(mg/kg). It is filed as functional. Summed up: as §2
Data set [9] has as its system Mus musculus. As to the kind of experiment: […] anticancer activity against B6D2F-1 mice bearing P388 leukemia measured by the average weight change(g) after day 11 at an intravenous dose of 15(mg/kg). It is filed as functional. Summed up:
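Male B6D2F1 mice (8 weeks old, 20–25 g) were implanted iv on day 0 with P388/0 ascites cells (0.2 mL; ascites:saline 1.10), which grew in the liver. Drug was given iv via the tail vein, Q2Dx5, on days 1, 3, 5, 7 and 9. Groups had 4–5 mice. Day 1 value is mean body weight; later days are weight change.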

Data set [10] concerns Mus musculus. As to the kind of experiment: […] anticancer activity against B6D2F-1 mice bearing P388 leukemia measured by the average weight change(g) after day 9 at an intravenous dose of 15(mg/kg). It is filed as functional. The gist of the method:
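Male B6D2F1 mice (8 weeks old, 20–25 g) were implanted iv on day 0 with P388/0 ascites cells (0.2 mL; ascites:saline = 1.10). Tumor grew in the liver. Drug was given iv via the tail vein, Q2Dx5, on days 1, 3, 5, 7 and 9. Body weight was recorded on days 1, 7, 9 and 11 and reported as the average change (g).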

Data set [11] concerns Mus musculus. The data set is described as follows: […] anticancer activity against B6D2F-1 mice bearing Lewis Lung Carcinoma measured by the Average tumor vol after day 14 at an intraperitoneal dose of 3(mg/kg). It is filed as functional. The gist of the method:
as §1

For data set [12], the system named is Mus musculus. The data set is described as follows: […] anticancer activity against B6D2F-1 mice bearing P388 leukemia measured by the Average tumor vol after day 11 at an intravenous dose of 7(mg/kg). It is filed as functional.
The test system of data set [13] is Mus musculus. The data set is described as follows: […] anticancer activity against B6D2F-1 mice bearing Lewis Lung Carcinoma measured by the Average tumor vol after day 14 at an intraperitoneal dose of 6(mg/kg). It is filed as functional. The gist of the method:
as §1

The test system of data set [14] is Mus musculus. As to the kind of experiment: […] anticancer activity against B6D2F-1 mice bearing Sarcoma 180 measured by the average weight change(g) after day 10 at an intraperitoneal dose of 5(mg/kg). It is filed as functional. The gist of the method:
as §2

Data set [15] deals with Mus musculus. The data set is described as follows: […] anticancer activity against B6D2F-1 mice bearing P388 leukemia measured by the average body weight(g) after day 1 at an intravenous dose of 10(mg/kg).
Data set [16] relates to Mus musculus. As to the kind of experiment: […] anticancer activity against B6D2F-1 mice bearing Sarcoma 180 measured by the average weight change(g) after day 7 at an intraperitoneal dose of 7(mg/kg). It is filed as functional. The gist of the method: as §2

Take `CCOC(=O)Nc1cc(CO)cc(Nc2c3ccccc3nc3ccccc23)c1`: the Average tumor volume is listed as 0.8 in the data set on Mus musculus [1]; 0.63 with Mus musculus [2]; 0.68 with Mus musculus [11]; <0.01 in the data set with Mus musculus [12]; 0.52 in the data set with Mus musculus [13]. Also, the Average weight change with Mus musculus [3] was -2.3 g; with Mus musculus [4] it was -2.6 g; in the data set with Mus musculus [5] it was -0.1 g; in the data set with Mus musculus [7] it was -1.3 g; in the data set on Mus musculus [8], -2.6 g; in the data set with Mus musculus [9] it was -3.7 g. In addition, the Average weight change in the data set with Mus musculus [10] is listed as -2 g; in the data set on Mus musculus [14], 1 g; with Mus musculus [16] it was -3.4 g. In the data set with Mus musculus [6], this compound returned a Toxicity related death of 4. This compound displayed a Body weight in the data set with Mus musculus [15] of 22.9 g.
